Converted amounts (≈) assume the structure as drawn. The source made the active and inactive calls. The rule behind the calls is not given here.
tested on: Pseudomonas aeruginosa; assay: Antimicrobial activity against Pseudomonas aeruginosa after 24 hrs; format: functional; settings: not given
Procedure, shortened: (§1)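 MIC by agar dilution: compound incorporated in nutrient agar at 0.1–256 µg/mL, with poorly soluble surfactants predissolved in minimal DMF and a DMF-matched solvent control. Plates were seeded with nutrient broth starter culture and incubated at 37 °C. Growth was scored visually after 24 h; test medium pH 6.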

| SMILES | MIC [µM] |
| --- | --- |
| CCCCCCCCCCCC(=O)N[C@@H](CCCNC(=N)N)C(=O)OC | 157 (≈ 58.2 µg/mL) |
| CCCCCCCCCCCC(=O)N[C@@H](CCCCN)C(=O)OC | 169 (≈ 57.9 µg/mL) |

tested on: Serratia marcescens; assay: Antimicrobial activity against Serratia marcescens after 24 hrs; format: functional; settings: not given; procedure, shortened: as §1

| SMILES | MIC [µM] |
| --- | --- |
| CCCCCCCCCCCC(=O)N[C@@H](CCCNC(=N)N)C(=O)OC | 315 (≈ 117 µg/mL) |
| CCCCCCCCCCCC(=O)N[C@@H](CCCCN)C(=O)OC | 338 (≈ 116 µg/mL) |

tested on: Staphylococcus aureus; assay: Antimicrobial activity against Staphylococcus aureus after 24 hrs; format: functional; settings: not given; procedure, shortened: as §1

| SMILES | MIC [µM] |
| --- | --- |
| CCCCCCCCCCCC(=O)NCCCC[C@H](N)C(=O)OC.Cl | 338 |
| CCCCCCCCCCCC(=O)N[C@@H](CCCNC(=N)N)C(=O)OC | 39 (≈ 14.5 µg/mL) |
| CCCCCCCCCCCC(=O)N[C@@H](CCCCN)C(=O)OC | 85 (≈ 29.1 µg/mL) |

tested on: Salmonella enterica subsp. enterica; assay: Antimicrobial activity against Salmonella Typhimurium after 24 hrs; format: functional, Salmonella enterica subsp. enterica serovar Typhimurium; settings: not given; procedure, shortened: as §1

| SMILES | MIC [µM] |
| --- | --- |
| CCCCCCCCCCCC(=O)N[C@@H](CCCNC(=N)N)C(=O)OC | 157 (≈ 58.2 µg/mL) |
| CCCCCCCCCCCC(=O)N[C@@H](CCCCN)C(=O)OC | 85 (≈ 29.1 µg/mL) |

tested on: Bacillus subtilis; assay: Antimicrobial activity against Bacillus subtilis after 24 hrs; format: functional; settings: not given; procedure, shortened: as §1

| SMILES | MIC [µM] |
| --- | --- |
| CCCCCCCCCCCC(=O)NCCCC[C@H](N)C(=O)OC.Cl | 338 |
| CCCCCCCCCCCC(=O)N[C@@H](CCCNC(=N)N)C(=O)OC | 157 (≈ 58.2 µg/mL) |
| CCCCCCCCCCCC(=O)N[C@@H](CCCCN)C(=O)OC | 42 (≈ 14.4 µg/mL) |

tested on: not listed separately; assay: Critical micelle concentration by PGSE-NMR method; format: physicochemical; settings: not given
Procedure, shortened: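 Surfactant intradiffusion measured by PGSE-NMR, varying gradient strength, from alkyl-chain CH2 signal intensities, at 25 °C (50 °C for the palmitoyl analogue). CMC taken from fitting the two-site exchange model D_obs = p_mic·D_mic + (1−p_mic)·D_free to the descending part of D versus concentration.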

| SMILES | CMC [mM] |
| --- | --- |
| CCCCCCCCCCCC(=O)NCCCC[C@H](N)C(=O)OC.Cl | 5.5 |

tested on: Micrococcus luteus; assay: Antimicrobial activity against Micrococcus luteus after 24 hrs; format: functional; settings: not given; procedure, shortened: as §1

| SMILES | MIC [µM] |
| --- | --- |
| CCCCCCCCCCCC(=O)NCCCC[C@H](N)C(=O)OC.Cl | 338 |
| CCCCCCCCCCCC(=O)N[C@@H](CCCNC(=N)N)C(=O)OC | 39 (≈ 14.5 µg/mL) |
| CCCCCCCCCCCC(=O)N[C@@H](CCCCN)C(=O)OC | 11 (≈ 3.77 µg/mL) |

tested on: Enterococcus hirae; assay: Antimicrobial activity against Enterococcus hirae after 24 hrs; format: functional; settings: not given; procedure, shortened: as §1

| SMILES | MIC [µM] |
| --- | --- |
| CCCCCCCCCCCC(=O)NCCCC[C@H](N)C(=O)OC.Cl | 338 |
| CCCCCCCCCCCC(=O)N[C@@H](CCCNC(=N)N)C(=O)OC | 39 (≈ 14.5 µg/mL) |

tested on: Bacillus cereus; assay: Antimicrobial activity against Bacillus cereus var. mycoides after 24 hrs; format: functional; settings: not given
Procedure, shortened: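 Agar dilution MIC: compounds incorporated into nutrient agar over 0.1–256 µg/mL; poorly soluble ones first dissolved in minimal DMF, then diluted into medium, with a DMF-supplemented solvent control. Inoculated from a nutrient broth starter culture to a final ca. 5 × […] CFU/mL. Incubated 24 h at 37 °C; growth scored visually against a compound-free control.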

| SMILES | MIC [µM] |
| --- | --- |
| CCCCCCCCCCCC(=O)NCCCC[C@H](N)C(=O)OC.Cl | 169 |
| CCCCCCCCCCCC(=O)N[C@@H](CCCNC(=N)N)C(=O)OC | 39 (≈ 14.5 µg/mL) |

tested on: Klebsiella aerogenes; assay: Antimicrobial activity against Enterobacter aerogenes at […] after 24 hrs; format: functional, organism-based; settings: not given

| SMILES | Activity |
| --- | --- |
| CCCCCCCCCCCC(=O)NCCCC[C@H](N)C(=O)OC.Cl | inactive |

tested on: not listed separately; assay: Toxicity in human erythrocytes assessed as hemolytic activity; format: cell-based, Erythrocyte; settings: not given
Procedure, shortened: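 Erythrocytes washed three times in isotonic phosphate saline with 10 mmol/L glucose, pH 7.4, then exposed to surfactant for 10 min at room temperature with shaking and centrifuged. Supernatant A540 compared with water-lysed total-haemolysis controls. HC50 read from percent haemolysis versus concentration plots.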

| SMILES | IC50 [µM] |
| --- | --- |
| CCCCCCCCCCCC(=O)NCCCC[C@H](N)C(=O)OC.Cl | 391 |
| CCCCCCCCCCCC(=O)N[C@@H](CCCNC(=N)N)C(=O)OC | 150 |
| CCCCCCCCCCCC(=O)N[C@@H](CCCCN)C(=O)OC | 199 |

tested on: Klebsiella aerogenes; assay: Antimicrobial activity against Enterobacter aerogenes after 24 hrs; format: functional; settings: not given; procedure, shortened: as §1

| SMILES | MIC [µM] |
| --- | --- |
| CCCCCCCCCCCC(=O)N[C@@H](CCCNC(=N)N)C(=O)OC | 157 (≈ 58.2 µg/mL) |
| CCCCCCCCCCCC(=O)N[C@@H](CCCCN)C(=O)OC | 157 (≈ 53.8 µg/mL) |

tested on: Mycolicibacterium phlei; assay: Antimicrobial activity against Mycobacterium phlei after 24 hrs; format: functional; settings: not given; procedure, shortened: as §1

| SMILES | MIC [µM] |
| --- | --- |
| CCCCCCCCCCCC(=O)NCCCC[C@H](N)C(=O)OC.Cl | 169 |
| CCCCCCCCCCCC(=O)N[C@@H](CCCNC(=N)N)C(=O)OC | 39 (≈ 14.5 µg/mL) |

tested on: not listed separately; assay: Dissociation constant, pKa of the compound; format: physicochemical; settings: not given
Procedure, shortened: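 Apparent pKa calculated from pH measurements of surfactant solutions at concentrations that show antimicrobial activity.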

| SMILES | pKa |
| --- | --- |
| CCCCCCCCCCCC(=O)NCCCC[C@H](N)C(=O)OC.Cl | 8.2 |

tested on: Salmonella enterica subsp. enterica; assay: Antimicrobial activity against Salmonella Typhimurium at […] after 24 hrs; format: functional, organism-based; settings: Salmonella enterica subsp. enterica serovar Typhimurium

| SMILES | Activity |
| --- | --- |
| CCCCCCCCCCCC(=O)NCCCC[C@H](N)C(=O)OC.Cl | inactive |

tested on: Bordetella bronchiseptica; assay: Antimicrobial activity against Bordetella bronchiseptica at […] after 24 hrs; format: functional, organism-based; settings: not given

| SMILES | Activity |
| --- | --- |
| CCCCCCCCCCCC(=O)NCCCC[C@H](N)C(=O)OC.Cl | inactive |

tested on: Escherichia coli; assay: Antimicrobial activity against Escherichia coli after 24 hrs; format: functional; settings: not given; procedure, shortened: as §1

| SMILES | MIC [µM] |
| --- | --- |
| CCCCCCCCCCCC(=O)NCCCC[C@H](N)C(=O)OC.Cl | 169 |
| CCCCCCCCCCCC(=O)N[C@@H](CCCNC(=N)N)C(=O)OC | 157 (≈ 58.2 µg/mL) |
| CCCCCCCCCCCC(=O)N[C@@H](CCCCN)C(=O)OC | 42 (≈ 14.4 µg/mL) |

tested on: Pseudomonas aeruginosa; assay: Antimicrobial activity against Pseudomonas aeruginosa at […] after 24 hrs; format: functional, organism-based; settings: not given

| SMILES | Activity |
| --- | --- |
| CCCCCCCCCCCC(=O)NCCCC[C@H](N)C(=O)OC.Cl | inactive |

tested on: Staphylococcus epidermidis; assay: Antimicrobial activity against Staphylococcus epidermidis after 24 hrs; format: functional; settings: not given; procedure, shortened: as §1

| SMILES | MIC [µM] |
| --- | --- |
| CCCCCCCCCCCC(=O)NCCCC[C@H](N)C(=O)OC.Cl | 169 |
| CCCCCCCCCCCC(=O)N[C@@H](CCCNC(=N)N)C(=O)OC | 20 (≈ 7.41 µg/mL) |
| CCCCCCCCCCCC(=O)N[C@@H](CCCCN)C(=O)OC | 42 (≈ 14.4 µg/mL) |

tested on: Serratia marcescens; assay: Antimicrobial activity against Serratia marcescens at […] after 24 hrs; format: functional, organism-based; settings: not given

| SMILES | Activity |
| --- | --- |
| CCCCCCCCCCCC(=O)NCCCC[C@H](N)C(=O)OC.Cl | inactive |

tested on: Bordetella bronchiseptica; assay: Antimicrobial activity against Bordetella bronchiseptica after 24 hrs; format: functional; settings: not given; procedure, shortened: as §1

| SMILES | MIC [µM] |
| --- | --- |
| CCCCCCCCCCCC(=O)N[C@@H](CCCNC(=N)N)C(=O)OC | 157 (≈ 58.2 µg/mL) |
| CCCCCCCCCCCC(=O)N[C@@H](CCCCN)C(=O)OC | 42 (≈ 14.4 µg/mL) |

tested on: not listed separately; assay: Toxicity against Daphnia magna after 24 hrs by immobility assay; settings: not given
Procedure, shortened: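 Daphnia magna acute test using laboratory-bred animals no older than 24 h. Medium pH 8.0, hardness 250 mg/L as CaCO3 (Ca/Mg 4/1), dark, 20 °C. Four groups of five per concentration, ten concentrations in geometric series. Immobility at 24 h plotted on log-probability paper; IC50 with 95% confidence ranges.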

| SMILES | IC50 [µM] |
| --- | --- |
| CCCCCCCCCCCC(=O)NCCCC[C@H](N)C(=O)OC.Cl | 32 |
| CCCCCCCCCCCC(=O)N[C@@H](CCCNC(=N)N)C(=O)OC | 36 |

tested on: Candida albicans; assay: Antimicrobial activity against Candida albicans after 24 hrs; format: functional; settings: not given; procedure, shortened: as §1

| SMILES | MIC [µM] |
| --- | --- |
| CCCCCCCCCCCC(=O)NCCCC[C@H](N)C(=O)OC.Cl | 169 |
| CCCCCCCCCCCC(=O)N[C@@H](CCCNC(=N)N)C(=O)OC | 157 (≈ 58.2 µg/mL) |

tested on: Klebsiella pneumoniae; assay: Antimicrobial activity against Klebsiella pneumoniae after 24 hrs; format: functional; settings: not given; procedure, shortened: as §1

| SMILES | MIC [µM] |
| --- | --- |
| CCCCCCCCCCCC(=O)NCCCC[C@H](N)C(=O)OC.Cl | 338 |
| CCCCCCCCCCCC(=O)N[C@@H](CCCNC(=N)N)C(=O)OC | 79 (≈ 29.3 µg/mL) |
| CCCCCCCCCCCC(=O)N[C@@H](CCCCN)C(=O)OC | 85 (≈ 29.1 µg/mL) |

— ChEMBL document CHEMBL1158367, “Cationic surfactants from lysine: synthesis, micellization and biological evaluation” (Eur J Med Chem, 2009)
